Experimental data as given in PubChem BioAssay AID822 (SRMLSC, 2007).
Activity calls are given as the source filed them.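 Rule for the calls: active = half-maximal effective dose for blocking growth of human endothelial cells at most 100 µM; inactive = the rest.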

Assay: growth suppression of umbilical vein endothelial cells – cell-based, HUVEC, ATP luminescence, dose response (AID 822);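 note: cells exposed to compound for 72 h before the ATP read; 100% = median luminescence of untreated cell-only control wells on each plate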
Conditions: HUVEC proliferation, viability ATP luminescence; at 10 µM (top of the series)
Method in brief: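 Material – HUVEC · Amount – 1250 HUVEC cells seeded per well · Medium – EBM plus 2% FBS · Dosing – dose series 0.039 to 20 µM, DMSO 0.2% · Times – 72 h exposure, 37 °C · Detection – ATP luminescence · Read-out basis – % viability and fitted EC50 · Format – collagen-coated plates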

SMILES | viability
COc1cccc(C(=O)Oc2c(CN3CCOCC3)cc(Cl)c3cccnc23)c1 | 84% (inactive)

Same assay, conditions: HUVEC proliferation, viability ATP luminescence; at 20 µM (top of the series)

SMILES | viability
CC(C(=O)N1CCOCC1)N1C(=O)c2ccccc2C1=O (centres undefined) | 105% (inactive)
CC1(C)CC(NC(=O)c2coc(=O)c(Br)c2)CC(C)(C)N1 | 81% (inactive)
Cc1cc(NC(=O)c2cccc(S(=O)(=O)N3CC(c4ccccc4)CC3=O)c2)no1 (centres undefined) | 91.3% (inactive)
Nc1nc2ccccc2n1/N=C/c1ccc(-c2ccccc2)o1 | 90.9% (inactive)
Cn1nnc(NC(=O)CSc2ccc(Cl)cc2)n1 | 103% (inactive)
CCCN(CCO)Cc1cccc(Br)c1 | 92.7% (inactive)
CC1(C)CSC(=S)N1S(=O)(=O)c1ccccc1 | 99.8% (inactive)
COc1ccc(-c2noc(-c3ccc(Br)o3)n2)cc1OC | 99.7% (inactive)
CCOc1ccc(-c2nn3c(-c4ccccc4)nnc3s2)cc1 | 83.3% (inactive)
CCOc1ccc(NS(=O)(=O)c2ccc(OCC(=O)NCCCOC)cc2)cc1 | 94.4% (inactive)
Cc1ccc(-n2c(Cc3cccs3)nnc2SCC(=O)Nc2ccc(F)c(F)c2)cc1 | 82.4% (inactive)
CCOC(=O)CNC(=O)C(=O)c1c(O)[nH]c2ccccc12 | 96.7% (inactive)
O=C1CSC(c2ccccn2)N1Cc1cn2ccccc2n1 (centres undefined) | 120% (inactive)
O=C(COc1nc2ccccc2nc1N1CCOCC1)N1CCc2ccccc21 | 86.1% (inactive)
COc1cccc2c(C)nc(Nc3nc(CSc4nnc(C)s4)cc(=O)[nH]3)nc12 | 101% (inactive)
CC1CCCN(c2oc(-c3cccc4ccccc34)nc2C#N)C1 (centres undefined) | 92.1% (inactive)
COc1ccc(CCn2c(=S)[nH]c3cc(C(=O)NCc4ccco4)ccc3c2=O)cc1OC | 102% (inactive)
COc1ccc2[nH]cc(C(=O)CN3CCN(C4CCCCC4)CC3)c2c1 | 85.4% (inactive)
CC1CCCC(NC(=O)C2CCN(S(=O)(=O)N3CCC4(CC3)OCCO4)CC2)C1C (centres undefined) | 93.2% (inactive)
COc1ccccc1N1CCN(C(=O)c2ccc(Br)s2)CC1 | 97.5% (inactive)
CC1CC(C)CN(S(=O)(=O)c2ccc(C(=O)NCCCn3ccnc3)cc2)C1 (centres undefined) | 88.4% (inactive)
Cn1c(SCC(=O)Nc2ccc(N3CCOCC3)cc2)nnc1-c1ccccc1 | 103% (inactive)
CCCC1(CCC)NC(=O)N(CC(=O)Nc2ccccc2OC)C1=O | 113% (inactive)
c1ccc(CSc2nnc(-c3c[nH]c4ccccc34)o2)cc1 | 85.9% (inactive)

SMILES | viability
COc1ccc(OC)c2sc(N3CCCCC3)nc12 | 88.4% (inactive)
Cc1ccc(Cn2c(SCC(=O)Nc3cc(C)on3)nc3ccccc3c2=O)cc1 | 81.2% (inactive)
O=C(Oc1ccccc1-c1nnco1)c1ccc(Cl)cc1 | 105% (inactive)
Cc1nc2ccccc2n1CCc1nc2c3ccccc3nc(SCC(=O)NCc3ccco3)n2n1 | 86.4% (inactive)
CCOC(=O)c1ccc2c(c1)NC(=O)C(N1CCN(c3ccc(OC)cc3)CC1)S2 (centres undefined) | 98% (inactive)
Cc1cc(C(=O)Nc2nc3ccc(S(C)(=O)=O)cc3s2)c(C)o1 | 82.9% (inactive)
Cn1c(=O)c2c(ncn2CC(=O)Nc2nc(-c3ccccc3Cl)cs2)n(C)c1=O | 89.5% (inactive)
Cc1ccc(-n2nnnc2SCC(=O)Nc2ccc3c(c2)COC3=O)cc1C | 91.3% (inactive)
Cc1ccc(Cn2c(=S)[nH]c3ccc(N4CCOCC4)cc3c2=O)o1 | 90.9% (inactive)
O=C(Nc1ccc(-c2nc3c(ccc4ccccc43)o2)cc1)c1ccco1 | 90% (inactive)
Cn1c(=O)cc(SCC(=O)NCC2COc3ccccc3O2)c2ccccc21 (centres undefined) | 98.4% (inactive)
N#CCC(=O)Nc1ncn(Cc2ccccc2Cl)n1 | 95.8% (inactive)
CCOc1cc(N2CCOCC2)c(OCC)cc1NC(=O)COc1ncnc2ccc(Br)cc12 | 91.2% (inactive)
COc1ccc(-c2nnc(SCCc3ccccc3)n2N)cc1 | 108% (inactive)
Cc1ccc(NC(=O)c2c(O)c3ccccc3n(C)c2=O)nc1 | 101% (inactive)
CCn1c(SCC(=O)Nc2cc(C)on2)nc2sc3c(c2c1=O)CCCC3 | 86.3% (inactive)
CCOC(=O)c1ccc(NC(=O)c2c(C)[nH]c(C(=O)OCC)c2C)cc1 | 96.7% (inactive)
CCOc1ccc(NC(=S)Nc2ccc(C)c([N+](=O)[O-])c2)cc1 | 88.7% (inactive)
COc1cc2c(C(=O)NCc3ccc4c(c3)OCO4)cn(CC(C)C)c(=O)c2cc1OC | 82.3% (inactive)
Oc1ccc2oc3c(c2c1/C=N/n1cnnc1)CCCC3 | 88.2% (inactive)
CC1=CC(C)(C)Nc2ccc(OC(=O)CN3C(=O)C4CCCCC4C3=O)cc21 (centres undefined) | 91% (inactive)
CC(C)(C)n1cnc2cc(NS(=O)(=O)c3ccccc3)ccc21 | 105% (inactive)
Cc1ccc(-c2nnc(N3CCN(C(=O)CSc4ncn[nH]4)CC3)c3ccccc23)cc1 | 85.9% (inactive)
CSc1nnc2n(-c3ccc(C)cc3)c(=O)c3c4c(sc3n12)COC(C(C)C)C4 (centres undefined) | 81.8% (inactive)
